# From ChEMBL document CHEMBL1158565, “Antagonism of 4-substituted 1,4-dihydropyridine-3,5-dicarboxylates toward voltage-dependent L-type Ca2+ channels Ca V 1.3 and Ca V 1.2” (Bioorg Med Chem, 2010)
# Tests used:
# [1] = target: Voltage-dependent L-type calcium channel subunit alpha-1C (Oryctolagus cuniculus, UniProt P15381); test: Antagonist activity at rabbit Cav1.2 expressed in HEK293 cells assessed as inhibition of voltage pulse-induced calcium current by FLIPR calcium 4 assay; format: functional, cell-based
# Voltage-dependent L-type calcium channel subunit alpha-1C, sequence (P15381 whole entry): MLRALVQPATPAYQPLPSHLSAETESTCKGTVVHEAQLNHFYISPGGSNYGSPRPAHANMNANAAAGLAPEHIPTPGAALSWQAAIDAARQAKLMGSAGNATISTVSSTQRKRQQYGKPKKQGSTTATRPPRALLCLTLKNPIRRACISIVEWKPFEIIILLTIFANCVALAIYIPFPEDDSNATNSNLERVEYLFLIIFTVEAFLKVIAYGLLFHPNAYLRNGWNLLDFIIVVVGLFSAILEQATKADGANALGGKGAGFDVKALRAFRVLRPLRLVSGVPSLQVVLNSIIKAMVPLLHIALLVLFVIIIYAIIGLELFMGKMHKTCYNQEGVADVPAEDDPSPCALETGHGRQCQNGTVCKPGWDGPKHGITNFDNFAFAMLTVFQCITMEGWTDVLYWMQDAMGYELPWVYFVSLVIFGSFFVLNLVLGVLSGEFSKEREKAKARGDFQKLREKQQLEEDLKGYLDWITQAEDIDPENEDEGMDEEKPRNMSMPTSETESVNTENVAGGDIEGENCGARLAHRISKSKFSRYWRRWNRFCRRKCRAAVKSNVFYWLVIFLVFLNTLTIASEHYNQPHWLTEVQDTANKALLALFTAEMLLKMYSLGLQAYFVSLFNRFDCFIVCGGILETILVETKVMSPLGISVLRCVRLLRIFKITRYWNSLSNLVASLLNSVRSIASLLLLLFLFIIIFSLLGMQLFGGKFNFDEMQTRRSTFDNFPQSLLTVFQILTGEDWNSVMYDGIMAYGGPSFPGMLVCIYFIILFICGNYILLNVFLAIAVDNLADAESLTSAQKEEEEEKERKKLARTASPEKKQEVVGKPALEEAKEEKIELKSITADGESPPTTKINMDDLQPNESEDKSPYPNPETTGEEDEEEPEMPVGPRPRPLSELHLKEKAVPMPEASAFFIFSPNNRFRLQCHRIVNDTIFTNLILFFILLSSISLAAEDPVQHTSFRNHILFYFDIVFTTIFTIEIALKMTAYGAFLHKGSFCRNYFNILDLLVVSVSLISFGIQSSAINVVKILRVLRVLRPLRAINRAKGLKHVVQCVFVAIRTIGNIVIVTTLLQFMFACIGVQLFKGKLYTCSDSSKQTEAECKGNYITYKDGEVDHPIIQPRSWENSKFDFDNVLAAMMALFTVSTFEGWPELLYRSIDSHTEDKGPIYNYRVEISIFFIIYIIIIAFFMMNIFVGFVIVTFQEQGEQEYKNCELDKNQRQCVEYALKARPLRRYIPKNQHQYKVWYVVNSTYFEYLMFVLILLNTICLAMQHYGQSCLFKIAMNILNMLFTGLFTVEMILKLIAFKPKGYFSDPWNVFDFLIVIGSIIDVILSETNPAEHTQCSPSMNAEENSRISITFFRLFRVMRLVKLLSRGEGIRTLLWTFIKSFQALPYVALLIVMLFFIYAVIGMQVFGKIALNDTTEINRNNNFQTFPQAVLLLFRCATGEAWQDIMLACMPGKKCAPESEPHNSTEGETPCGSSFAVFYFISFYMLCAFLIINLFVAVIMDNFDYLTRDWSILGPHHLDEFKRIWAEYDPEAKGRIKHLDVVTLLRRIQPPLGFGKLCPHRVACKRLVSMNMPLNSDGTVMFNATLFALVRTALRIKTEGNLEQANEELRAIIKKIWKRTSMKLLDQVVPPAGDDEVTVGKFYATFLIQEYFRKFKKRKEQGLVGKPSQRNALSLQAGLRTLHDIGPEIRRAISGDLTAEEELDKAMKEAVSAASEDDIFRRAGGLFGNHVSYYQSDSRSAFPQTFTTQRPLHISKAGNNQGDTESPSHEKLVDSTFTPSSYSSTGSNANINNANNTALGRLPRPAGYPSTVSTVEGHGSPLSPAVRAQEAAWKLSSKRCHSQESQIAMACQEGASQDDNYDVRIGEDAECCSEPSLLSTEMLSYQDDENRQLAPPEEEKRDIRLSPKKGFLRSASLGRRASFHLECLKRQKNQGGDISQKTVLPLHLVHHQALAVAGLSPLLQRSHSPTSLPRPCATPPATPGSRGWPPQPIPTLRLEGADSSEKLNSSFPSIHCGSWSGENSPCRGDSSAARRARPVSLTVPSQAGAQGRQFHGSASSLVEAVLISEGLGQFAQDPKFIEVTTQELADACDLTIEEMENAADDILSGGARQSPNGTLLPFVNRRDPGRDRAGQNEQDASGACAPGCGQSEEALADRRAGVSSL
# How it was run: (§1)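 HEK293 lines stably expressing Cavβ3 and Cavα2δ-1 plus Cav1.2 α1C (rabbit) or Cav1.3 α1D (rat) were selected with zeocin/hygromycin. Calcium signals were read by FLIPR with Calcium 4 dye. IC50 came from 11-point dose-response curves. Signal percentage error (SD/mean) was 6.4% for Cav1.2 and 4.1% for Cav1.3 cells.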
# [2] = target: Voltage-dependent L-type calcium channel subunit alpha-1D (Rattus norvegicus, UniProt P27732); test: Antagonist activity at rat Cav1.3 expressed in HEK293 cells assessed as inhibition of voltage pulse-induced calcium current by FLIPR calcium 4 assay; format: functional, cell-based; how it was run: as §1
# Voltage-dependent L-type calcium channel subunit alpha-1D, sequence (P27732 whole entry): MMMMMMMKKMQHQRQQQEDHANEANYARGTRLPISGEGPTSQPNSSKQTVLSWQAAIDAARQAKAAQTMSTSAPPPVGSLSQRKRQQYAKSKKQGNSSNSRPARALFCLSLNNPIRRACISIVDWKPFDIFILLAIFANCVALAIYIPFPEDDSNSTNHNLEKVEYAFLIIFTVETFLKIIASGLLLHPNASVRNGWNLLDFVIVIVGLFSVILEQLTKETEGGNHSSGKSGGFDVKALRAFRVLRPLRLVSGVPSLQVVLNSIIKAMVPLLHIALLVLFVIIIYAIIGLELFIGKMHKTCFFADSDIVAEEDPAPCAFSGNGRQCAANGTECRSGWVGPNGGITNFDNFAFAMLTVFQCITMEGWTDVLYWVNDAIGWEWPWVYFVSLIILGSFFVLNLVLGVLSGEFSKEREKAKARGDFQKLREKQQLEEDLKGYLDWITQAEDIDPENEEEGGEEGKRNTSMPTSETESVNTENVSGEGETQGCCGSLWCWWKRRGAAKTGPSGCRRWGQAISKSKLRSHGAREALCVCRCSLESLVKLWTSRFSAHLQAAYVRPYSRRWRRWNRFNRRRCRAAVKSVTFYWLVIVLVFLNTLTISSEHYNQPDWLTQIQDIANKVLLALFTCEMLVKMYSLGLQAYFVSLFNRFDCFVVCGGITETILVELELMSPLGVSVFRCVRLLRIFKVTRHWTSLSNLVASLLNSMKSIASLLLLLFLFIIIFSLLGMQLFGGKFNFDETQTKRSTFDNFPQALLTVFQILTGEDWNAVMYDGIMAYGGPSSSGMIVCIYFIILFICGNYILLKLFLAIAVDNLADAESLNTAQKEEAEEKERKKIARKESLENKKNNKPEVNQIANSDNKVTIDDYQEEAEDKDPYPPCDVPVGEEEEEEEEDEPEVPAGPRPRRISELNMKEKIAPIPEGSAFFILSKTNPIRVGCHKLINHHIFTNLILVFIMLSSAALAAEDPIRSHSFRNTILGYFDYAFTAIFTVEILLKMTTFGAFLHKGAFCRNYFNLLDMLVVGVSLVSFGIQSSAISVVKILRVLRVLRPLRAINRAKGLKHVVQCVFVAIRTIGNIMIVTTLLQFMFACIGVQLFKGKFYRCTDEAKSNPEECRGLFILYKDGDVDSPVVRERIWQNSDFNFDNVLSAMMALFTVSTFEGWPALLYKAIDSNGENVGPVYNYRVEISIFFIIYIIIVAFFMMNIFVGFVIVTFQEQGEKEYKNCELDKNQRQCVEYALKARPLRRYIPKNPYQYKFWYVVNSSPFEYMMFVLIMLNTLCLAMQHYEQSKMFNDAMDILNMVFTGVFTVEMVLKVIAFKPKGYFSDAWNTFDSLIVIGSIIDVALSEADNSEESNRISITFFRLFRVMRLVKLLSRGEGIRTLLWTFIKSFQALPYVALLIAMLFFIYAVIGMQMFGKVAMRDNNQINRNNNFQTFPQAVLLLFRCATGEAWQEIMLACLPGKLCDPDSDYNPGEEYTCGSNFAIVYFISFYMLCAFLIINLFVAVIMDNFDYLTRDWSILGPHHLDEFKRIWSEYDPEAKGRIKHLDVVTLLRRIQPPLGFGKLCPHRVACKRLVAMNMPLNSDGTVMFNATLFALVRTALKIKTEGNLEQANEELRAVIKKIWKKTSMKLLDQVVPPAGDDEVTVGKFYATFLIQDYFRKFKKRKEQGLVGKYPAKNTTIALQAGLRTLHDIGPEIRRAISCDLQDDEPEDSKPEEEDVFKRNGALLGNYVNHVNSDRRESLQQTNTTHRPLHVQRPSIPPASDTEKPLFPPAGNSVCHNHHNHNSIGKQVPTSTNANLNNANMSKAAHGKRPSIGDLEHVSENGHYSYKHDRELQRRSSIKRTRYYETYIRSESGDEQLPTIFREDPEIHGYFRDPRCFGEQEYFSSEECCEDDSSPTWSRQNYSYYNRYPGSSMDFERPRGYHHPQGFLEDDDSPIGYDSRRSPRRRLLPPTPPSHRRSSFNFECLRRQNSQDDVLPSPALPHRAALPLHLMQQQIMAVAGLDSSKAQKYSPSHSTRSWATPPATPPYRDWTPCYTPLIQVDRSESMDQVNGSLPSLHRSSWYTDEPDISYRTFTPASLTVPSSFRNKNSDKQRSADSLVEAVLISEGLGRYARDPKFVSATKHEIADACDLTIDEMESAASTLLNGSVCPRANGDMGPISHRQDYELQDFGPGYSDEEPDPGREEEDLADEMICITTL
SMILES,IC50 [1],IC50 [2]
COC(=O)C1=C(C)NC(C)=C(C(=O)OCCNC(=O)C(F)(F)F)C1c1cccc([N+](=O)[O-])c1 (configuration not stated),410 nM,550 nM
COC(=O)C1=C(C)NC(C)=C(C(=O)OC/C=C/c2ccccc2)C1c1cccc([N+](=O)[O-])c1 (configuration not stated) [PRANIDIPINE],37 nM,37 nM
CCOC(=O)C1=C(C)NC(C=CC(=O)OC)=C(C(=O)OCC)C1c1cccc([N+](=O)[O-])c1 (mixture of isomers),313 nM,213 nM
COC(=O)C1=C(C)NC(C)=C(C(=O)OCc2c(Cl)cc(Cl)cc2Cl)C1c1cccc([N+](=O)[O-])c1 (configuration not stated),10 nM,34 nM
COC(=O)C1=C(C)NC(C)=C(C(=O)OCCC#N)[C@@H]1c1cccc([N+](=O)[O-])c1,262 nM,399 nM
CCOC(=O)C1=C(C)NC(C)=C(C(=O)OCc2ccc([N+](=O)[O-])cc2)C1c1cccc([N+](=O)[O-])c1 (configuration not stated),130 nM,140 nM
COC(=O)C1=C(C)NC(C)=C(C(=O)OCc2ccc(F)c(F)c2)C1c1cccc([N+](=O)[O-])c1 (configuration not stated),7 nM,20 nM
COC(=O)C1=C(C)NC(C)=C(C(=O)OCc2ccc3c(c2)OCO3)C1c1cccc([N+](=O)[O-])c1 (configuration not stated),13 nM,22 nM
CCOC(=O)C1=C(C)NC(C)=C(C(=O)OCCOC)C1c1cccc([N+](=O)[O-])c1 (configuration not stated),16 nM,82 nM
CCCCCOC(=O)C1=C(C)NC(C)=C(C(=O)OCC)C1c1cccc([N+](=O)[O-])c1 (configuration not stated),49 nM,130 nM
COC(=O)C1=C(C)NC(C)=C(C(=O)OC2C=CCCC2)C1c1cccc([N+](=O)[O-])c1 (configuration not stated),10 nM,10 nM
CCOC(=O)C1=C(C)OC(C)=C(C(=O)OCC)C1c1cccc([N+](=O)[O-])c1,> 4000 nM,1920 nM
C=CCOC(=O)C1=C(C)NC(C)=C(C(=O)OC)C1c1ccccc1[N+](=O)[O-] (configuration not stated),8 nM,10 nM
CCOC(=O)C1=C(C)NC(C)=C(C(=O)OCC)C1(C)c1ccccc1,630 nM,2140 nM
CCOC(=O)C1=C(C)NC(CCl)=C(C(=O)OCC)C1c1cccc([N+](=O)[O-])c1 (configuration not stated),10 nM,53 nM
COCC1=C(C(=O)OC)C(c2cccc([N+](=O)[O-])c2)C(C(=O)OC)=C(C)N1 (configuration not stated),115 nM,350 nM
CCOC(=O)C1=C(C)NC(COC(=O)c2ccccc2)=C(C(=O)OCC)C1c1cccc([N+](=O)[O-])c1 (configuration not stated),210 nM,170 nM
CCOC(=O)C1=C(C)NC(COC)=C(C(=O)OC)C1c1cccc([N+](=O)[O-])c1 (configuration not stated),14 nM,96 nM
COC(=O)C1=C(C)NC(C)=C(C(=O)OCC2CC2)C1c1cccc([N+](=O)[O-])c1 (configuration not stated),28 nM,21 nM
COC(=O)C1=C(C)NC(C)=C(C(=O)OCC(C)[N+](=O)[O-])C1c1cccc([N+](=O)[O-])c1 (configuration not stated),108 nM,111 nM
COC(=O)C1=C(C)NC(C)=C(C(=O)OCc2cccs2)C1c1cccc([N+](=O)[O-])c1 (configuration not stated),31 nM,23 nM
CCOC(=O)C1=C(C)NC(C)=C(C(=O)OCCC#N)[C@@H]1c1cccc([N+](=O)[O-])c1,50 nM,137 nM
COC(=O)C1=C(C)NC(C)=C(C(=O)OCc2cc([N+](=O)[O-])cc([N+](=O)[O-])c2)C1c1cccc([N+](=O)[O-])c1 (configuration not stated),55 nM,40 nM
COC(=O)C1=C(C)NC(C)=C(C(=O)OCCC(c2ccccc2)c2ccccc2)C1c1cccc([N+](=O)[O-])c1 (configuration not stated),100 nM,270 nM
C#CCCOC(=O)C1=C(C)NC(C)=C(C(=O)OC)C1c1cccc([N+](=O)[O-])c1 (configuration not stated),31 nM,35 nM
COC(=O)C1=C(C)NC(C)=C(C(=O)OCCC(C)c2ccccc2)C1c1cccc([N+](=O)[O-])c1 (configuration not stated),6 nM,11 nM

SMILES,IC50 [1],IC50 [2]
C=CCOC(=O)C1=C(C)NC(C)=C(C(=O)OCC)C1c1ccc2ccccc2c1 (configuration not stated),1310 nM,2160 nM
CCOC(=O)C1=C(C)NC(/C=C/c2ccc([N+](=O)[O-])cc2)=C(C(=O)OCC)C1c1cccc([N+](=O)[O-])c1 (configuration not stated),1940 nM,2060 nM
COC(=O)C1=C(C)NC(C)=C(C(=O)OCCOCc2ccccc2)C1c1cccc([N+](=O)[O-])c1 (configuration not stated),9 nM,12 nM
COC(=O)C1=C(C)NC(C)=C(C(=O)OCCOc2ccccc2Cl)C1c1cccc([N+](=O)[O-])c1 (configuration not stated),19 nM,46 nM
COC(=O)C1=C(C)NC(C)=C(C(=O)OCc2ccc(OC)cc2)C1c1cccc([N+](=O)[O-])c1 (configuration not stated),51 nM,79 nM
COC(=O)C1=C(C)NC(C)=C(C(=O)OCc2ccc(OC)c(OC)c2)C1c1cccc([N+](=O)[O-])c1 (configuration not stated),112 nM,117 nM
COC(=O)C1=C(C)NC(C)=C(C(=O)OCCCCc2ccc(OC)cc2)C1c1cccc([N+](=O)[O-])c1 (configuration not stated),17 nM,38 nM
CCCC1=C(C(=O)OCC)C(c2cccc([N+](=O)[O-])c2)C(C(=O)OCC)=C(C)N1 (configuration not stated),18 nM,105 nM
COC(=O)C1=C(C)NC(C)=C(C(=O)OCCC#N)[C@H]1c1cccc([N+](=O)[O-])c1,143 nM,589 nM
CCOC(=O)C1=C(C)NC2=C(C(=O)OC2)C1c1cccc([N+](=O)[O-])c1 (configuration not stated),> 4000 nM,> 4000 nM
C=CCOC(=O)C1=C(C)NC(C)=C(C(=O)OCC)C1c1cccc([N+](=O)[O-])c1 (configuration not stated),25 nM,15 nM
CCOC(=O)C1=C(C)NC(C)=C(C(=O)OCCC#N)[C@H]1c1cccc([N+](=O)[O-])c1,51 nM,211 nM
COC(=O)C1=C(C)NC(C)=C(C(=O)OCCC#N)C1c1cccc([N+](=O)[O-])c1 (configuration not stated),26 nM,78 nM
COC(=O)C1=C(C)NC(C)=C(C(=O)O)C1c1cccc([N+](=O)[O-])c1 (configuration not stated),900 nM,930 nM
COC(=O)C1=C(C)NC(C)=C(C(=O)OCCCl)C1c1cccc([N+](=O)[O-])c1 (configuration not stated),26 nM,22 nM
COC(=O)C1=C(C)NC(C)=C(C(=O)OCCCOc2ccccc2)C1c1cccc([N+](=O)[O-])c1 (configuration not stated),9 nM,11 nM
CCOC(=O)C1=C(C)NC(COC)=C(C(=O)OC)C1c1ccccc1[N+](=O)[O-] (configuration not stated),1760 nM,790 nM
CCCCC1=C(C(=O)OCC)C(c2cccc([N+](=O)[O-])c2)C(C(=O)OCC)=C(C)N1 (configuration not stated),20 nM,20 nM
C=CCOC(=O)C1=C(C)NC(C)=C(C(=O)OC)C1c1cccc([N+](=O)[O-])c1 (configuration not stated),15 nM,15 nM
COC(=O)C1=C(C)NC(C)=C(C(=O)OCC(F)(F)F)C1c1cccc([N+](=O)[O-])c1 (configuration not stated),16 nM,21 nM
CCOC(=O)C1=C(C)NC(/C=C/C#N)=C(C(=O)OCC)C1c1cccc([N+](=O)[O-])c1 (configuration not stated),22 nM,45 nM
CC1=C(C#N)C(c2cccc(F)c2F)C(C#N)=C(C)N1,1610 nM,1150 nM
CCOC(=O)C1=C(C)NC(C)=C(C(=O)OCC)C1c1ccccc1SC,8 nM,15 nM
CCOC(=O)C1=C(C)NC(C)=C(C(C)=O)C1c1ccc2ccccc2c1 (configuration not stated),2220 nM,2320 nM
COC(=O)C1=C(C)NC(C)=C(C(=O)OCc2cccc(F)c2)C1c1cccc([N+](=O)[O-])c1 (configuration not stated),22 nM,28 nM
